According to ChEMBL document CHEMBL3244017, “Structure--activity relationships of pyrrole amidine antiviral antibiotics. 1. Modifications of the alkylamidine side chain” (J Med Chem, 1979):
Calls of active or inactive are those of the source.

Experiments:
[1] = Cytotoxicity against African green monkey BSC1 cells after 24 to 72 hrs by light microscopic analysis; type: cell-based, BSC-1; settings: chlorocebus aethiops
How it was run: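 BSC-1 monkey kidney cells incubated with drug at 37 °C, dissolved in 10% Me₂SO in water. Cell destruction was scored by light microscopy at 24, 48 and 72 h. Toxicity was defined as cell death within 2 days. The maximal nontoxic concentration is the nontoxic level whose twofold increase causes toxicity.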

[2] = tested on: BSC-1; assay: Inhibition of Herpes simplex virus 1 HF DNA polymerase-mediated DNA synthesis in African green monkey BSC1 cell nucleus at 400 ug/ml after 60 mins by [3H]-TTP incorporation assay relative to control; type: cell-based; settings: Human alphaherpesvirus 1
How it was run: (§1)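 Nuclei were taken from BSC-1 cells 20 h after HSV-1 infection by Dounce homogenization and low-speed spin. They were washed and incubated with drug for 60 min at 37 °C: 8 × 10⁶ nuclei, 80 mM K phosphate pH 7.4, 250 mM sucrose, 6 mM MgCl₂, 0.4 mM CaCl₂, 0.04 mM dATP/dGTP/dCTP, [³H]TTP, 1 mM ATP, PEP/pyruvate kinase, 5 mM EGTA. Read-out was TCA-precipitable radioactivity.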

[3] = tested on: BSC-1; assay: Inhibition of Herpes simplex virus 1 HF DNA polymerase-mediated DNA synthesis in African green monkey BSC1 cell nucleus at 200 ug/ml after 60 mins by [3H]-TTP incorporation assay relative to control; type: cell-based; settings: Human alphaherpesvirus 1; how it was run: as §1
[4] = tested on: Human alphaherpesvirus 1; assay: Antiviral activity against Herpes simplex virus 1 HF infected in African green monkey BSC1 cells assessed as inhibition of viral progeny production at 200 ug/ml after 20 to 24 hrs by plaque reduction assay relative to control; type: functional; settings: Human alphaherpesvirus 1, HF, BSC-1
How it was run: (§2)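 BSC-1 monkey kidney monolayers in DMEM with 10% fetal bovine serum, infected with HSV-1 strain HF at 10 pfu/cell. Drug, in 10% Me2SO in water, added at infection at the highest noncytotoxic concentration. Cultures held 20–24 h at 37 °C, then sonicated. Progeny titred by plaque assay on BSC-1 (3 h adsorption, agar overlay, 72 h, gentian violet). Inhibition is plaque count with drug versus without.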

[5] = tested on: BSC-1; assay: Inhibition of Herpes simplex virus 1 HF DNA polymerase-mediated DNA synthesis in African green monkey BSC1 cell nucleus at 25 to 300 ug/ml after 60 mins by [3H]-TTP incorporation assay relative to control; type: cell-based; settings: Human alphaherpesvirus 1; how it was run: as §1
[6] = tested on: Human alphaherpesvirus 1; assay: Antiviral activity against Herpes simplex virus 1 HF infected in African green monkey BSC1 cells assessed as inhibition of viral progeny production at 25 ug/ml after 20 to 24 hrs by plaque reduction assay relative to control; type: functional; settings: Human alphaherpesvirus 1, HF, BSC-1; how it was run: as §2
[7] = tested on: BSC-1; assay: Inhibition of Herpes simplex virus 1 HF DNA polymerase-mediated DNA synthesis isolated from virus-infected African green monkey BSC1 cells at 25 to 400 ug/ml by [3H]-TTP incorporation assay; type: cell-free; settings: Human alphaherpesvirus 1
How it was run: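 HSV DNA polymerase came from nuclear extracts of BSC-1 cells 12 h post-infection, via 70% ammonium sulfate precipitation and sucrose gradients. Assay: 250 mM KCl, 2 mM MgCl₂, 0.05 mM dGTP/dATP/dCTP, 0.01 mM TTP plus [³H]TTP, 500 µg/mL activated calf thymus DNA, 10 mM Tris-HCl pH 8.1, 0.5 µg/mL BSA. Inhibition relative to drug-free reactions.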

[8] = tested on: BSC-1; assay: Inhibition of Herpes simplex virus 1 HF DNA polymerase-mediated DNA synthesis in African green monkey BSC1 cell nucleus after 60 mins by [3H]-TTP incorporation assay relative to control; type: cell-based; settings: Human alphaherpesvirus 1; how it was run: as §1
[9] = tested on: Human alphaherpesvirus 1; assay: Antiviral activity against Herpes simplex virus 1 HF infected in African green monkey BSC1 cells assessed as inhibition of viral progeny production at 50 ug/ml after 20 to 24 hrs by plaque reduction assay relative to control; type: functional; settings: Human alphaherpesvirus 1, HF, BSC-1; how it was run: as §2

With CC(CC#N)NC(=O)c1cc(NC(=O)c2cc(NC(=O)c3cc(NC=O)cn3C)cn2C)cn1C (stereo not drawn) the MNTC [1] was over 200 µg/mL, the inhibition [2] was “Active” and the inhibition [3] was under 42%. The inhibition at 200 µg/mL [4] was 84.6% and the inhibition [5] was “Active”.

With Cn1cc(NC=O)cc1C(=O)Nc1cc(C(=O)Nc2cc(C(=O)Nc3ccc(C(=N)N)cc3)n(C)c2)n(C)c1 the MNTC [1] was over 200 µg/mL, the inhibition [2] was “Active” and the inhibition [3] was under 42%. It also gave an inhibition at 200 µg/mL [4] of 76.4%.

In the case of Cn1cc(NC=O)cc1C(=O)Nc1cc(C(=O)Nc2cc(C(=O)Nc3ccccc3C(=N)N)n(C)c2)n(C)c1, the MNTC [1] is reported as over 200 µg/mL, the inhibition [2] is reported as “Active” and the inhibition [3] is reported as 65%. For the same compound, the inhibition at 200 µg/mL [4] was 96.7%.

In the case of Cn1cc(NC(=O)c2cc(NC(=O)c3cc(NC=O)cn3C)cn2C)cc1C(=O)NCCC(=N)N, the MNTC [1] is reported as 25 µg/mL, the inhibition at 25 µg/mL [6] is reported as 99.7% and the inhibition [2] is reported as “Active”. For the same compound, the inhibition [3] was 95% and the inhibition [7] was “Active”.

With Cn1cc(NC(=O)c2cc(NC(=O)c3cc([N+](=O)[O-])cn3C)cn2C)cc1C(=O)Nc1ccc(C(=N)N)cc1 the MNTC [1] was over 200 µg/mL, the “inhibition of viral DNA synthesis (active/not active)” value (“inhibition … (active/not active)” below) [8] was “inactive” and the inhibition at 200 µg/mL [4] was 94.8%.

For Cn1cc(NC(=O)c2cc(NC(=O)c3cc([N+](=O)[O-])cn3C)cn2C)cc1C(=O)Nc1cccc(C(=N)N)c1, the MNTC [1] was over 200 µg/mL, the “inhibition … (active/not active)” value [8] was “inactive” and the inhibition at 200 µg/mL [4] was 97.2%.

In the case of Cn1cc(NC=O)cc1C(=O)Nc1cc(C(=O)Nc2cc(C(=O)Nc3cccc(C(=N)N)c3)n(C)c2)n(C)c1, the MNTC [1] is reported as over 200 µg/mL, the inhibition [2] is reported as “Active” and the inhibition [3] is reported as 65%. For the same compound, the inhibition at 200 µg/mL [4] was 97.1% and the inhibition [7] was “Active”.

In the case of CC(CC(=N)N)NC(=O)c1cc(NC(=O)c2cc(NC(=O)c3cc([N+](=O)[O-])cn3C)cn2C)cn1C (stereo not drawn), the MNTC [1] is reported as over 200 µg/mL, the “inhibition … (active/not active)” value [8] is reported as “Active” and the inhibition at 200 µg/mL [4] is reported as 93.7%.

With Cn1cc(NC(=O)c2cc([N+](=O)[O-])cn2C)cc1C(=O)Nc1cc(C(=O)Nc2ccccc2C(=N)N)n(C)c1 the MNTC [1] was over 200 µg/mL, the “inhibition … (active/not active)” value [8] was “inactive” and the inhibition at 200 µg/mL [4] was 96.9%.

In the case of Cn1cc(NC(=O)c2cc(NC(=O)c3cc(NC=O)cn3C)cn2C)cc1C(=O)NCC(=N)N, the MNTC [1] is reported as over 200 µg/mL, the inhibition [2] is reported as “Active” and the inhibition [3] is reported as 65%. It also gave an inhibition at 200 µg/mL [4] of 61%.

With Cn1cc(NC(=O)c2cc(NC(=O)c3cc([N+](=O)[O-])cn3C)cn2C)cc1C(=O)NCCC(=N)N the MNTC [1] was over 200 µg/mL, the “inhibition … (active/not active)” value [8] was “Active” and the inhibition at 200 µg/mL [4] was 86.5%.

In the case of Cn1cc(NC(=O)c2cc(NC(=O)c3cc([N+](=O)[O-])cn3C)cn2C)cc1C(=O)NCC(=N)N, the MNTC [1] is reported as 50 µg/mL, the “inhibition … (active/not active)” value [8] is reported as “inactive” and the inhibition at 50 µg/mL [9] is reported as 98.1%.

For Cn1cc(NC(=O)c2cc(NC(=O)c3cc(NC=O)cn3C)cn2C)cc1C(=O)NCCC#N, the MNTC [1] was over 200 µg/mL, the inhibition [2] was “Active” and the inhibition [3] was 65%. It also gave an inhibition at 200 µg/mL [4] of 65.5%.

For CC(CC(=N)N)NC(=O)c1cc(NC(=O)c2cc(NC(=O)c3cc(NC=O)cn3C)cn2C)cn1C (stereo not drawn), the MNTC [1] was over 200 µg/mL, the inhibition [2] was “Active” and the inhibition [3] was 86%. It also gave an inhibition at 200 µg/mL [4] of 48%.
